Calls of active or inactive are those of the source. The calls are words filed in the database; no cut-off is given here.
Key:
[1] = target: T1, Muscarinic acetylcholine receptor M2 (Sus scrofa) (UniProt P06199); test: Equilibrium binding to muscarinic acetylcholine receptor M2 using [3H]NMS in porcine heart ventricles
T1 sequence (whole entry): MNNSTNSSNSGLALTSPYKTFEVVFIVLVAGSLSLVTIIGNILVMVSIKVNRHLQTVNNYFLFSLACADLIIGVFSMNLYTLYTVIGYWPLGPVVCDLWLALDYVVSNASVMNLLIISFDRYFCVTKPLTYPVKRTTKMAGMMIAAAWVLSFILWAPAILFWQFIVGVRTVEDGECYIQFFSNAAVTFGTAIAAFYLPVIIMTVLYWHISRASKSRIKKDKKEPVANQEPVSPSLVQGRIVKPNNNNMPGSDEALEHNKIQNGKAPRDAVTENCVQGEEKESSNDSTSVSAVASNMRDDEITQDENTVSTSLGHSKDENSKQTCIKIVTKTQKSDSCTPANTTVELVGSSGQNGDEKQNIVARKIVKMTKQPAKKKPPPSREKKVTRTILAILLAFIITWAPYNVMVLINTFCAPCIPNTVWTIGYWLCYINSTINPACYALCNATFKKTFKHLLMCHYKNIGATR

[2] = target: T1, Muscarinic acetylcholine receptor M2 (Sus scrofa); test: Concentration for half maximal inhibition of [3H]NMS dissociation from muscarinic acetylcholine receptor M2 in porcine heart ventricles
Method in brief: (§1)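 Porcine cardiac homogenates, 0.2 nM [3H]NMS in 4 mM Na2HPO4/1 mM KH2PO4 pH 7.4, 23 °C; preincubated 30 min, then dissociation started with 1 μM atropine with or without modulator. Specific binding sampled over 120 min (complete) or at t=0 and 10 min (two-point). Apparent k-1 expressed as % control; four-parameter logistic fit gives EC0.5,diss. Two to four experiments; nonspecific defined by 10^-6 M atropine; filtration, scintillation counting.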

[3] = target: T1, Muscarinic acetylcholine receptor M2 (Sus scrofa); test: Effective concentration for half maximal inhibition of [3H]NMS dissociation from Muscarinic acetylcholine receptor M2 in porcine heart ventricles; Non-active
Method in brief: as §1

SMILES | [3H]NMS equilibrium binding (%) [1] | pEC0.5 [2] | pEC0.5 [3]
O=C1c2ccccc2C(=O)N1CCC[N@+]12CCC34c5ccccc5N5C6OCC=C7C[N@+]8(CCCN9C(=O)c%10ccccc%10C9=O)CCC9%10c%11ccccc%11N(C%11OCC=C(C1)C(CC32)C%11C54)C9C6C7CC%108 (stereo partly drawn) | 88.4% | 6.43 | 
C=CC[N+]12CC[C@@]34c5ccccc5N5/C=C6\C7N(c8ccccc8[C@@]78CC[N+]7(CC=C)C/C(=C/CO)[C@@H]6C[C@@H]87)[C@@H]6OCC=C(C1)[C@H](C[C@@H]32)C6C54 (stereo partly drawn) | 119% | 8.57 | 
C=CC[N+]12CC[C@@]34c5ccccc5N5[C@@H]6OCC=C7C[N+]8(CC=C)CC[C@]9%10c%11ccccc%11N([C@@H]%11OCC=C(C1)[C@H](C[C@@H]32)[C@@H]%11[C@H]54)[C@H]9[C@H]6[C@H]7C[C@@H]%108 (stereo partly drawn) | 109% | 7.95 | 
C[N+]12CC[C@@]34c5ccccc5N5[C@@H]6OCC[C@@H]7C[N+]8(C)CC[C@]9%10c%11ccccc%11N([C@@H]%11OCC[C@H](C1)[C@H](C[C@@H]32)C%11[C@H]54)[C@H]9[C@H]6[C@H]7C[C@@H]%108 (stereo partly drawn) | 104% | 8.44 | 
C1=C2C[N@+]3(Cc4ccccc4)CCC45c6ccccc6N6C7OCC=C8C[N@+]9(Cc%10ccccc%10)CCC%10%11c%12ccccc%12N(C(OC1)C(C2CC43)C65)C%10C7C8CC%119 (stereo partly drawn) | 86.4% | 7.12 | 
C[N+]12CCC34c5ccccc5N5/C=C6/C7CC8C9(CC[N+]8(C)C/C7=C/CO)c7ccccc7N(/C=C(/C(CC31)/C(=C/CO)C2)C54)C69 (stereo not drawn) | 119% | 7.87 | 
C=CC[N+]12CC[C@]34c5cc(OC)c(OC)cc5N5C3[C@@H]3[C@@H](OCC=C(C1)[C@@H]3C[C@@H]42)N1c2cc(OC)c(OC)cc2[C@@]23CC[N+]4(CC=C)CC6=CCO[C@@H]5[C@@H](C12)[C@H]6C[C@@H]34 (stereo partly drawn) |  | 6.69 | 
C#CC[N@+]12CCC34c5ccccc5N5C6OCC=C7C[N@+]8(CC#C)CCC9%10c%11ccccc%11N(C%11OCC=C(C1)C(CC32)C%11C54)C9C6C7CC%108 (stereo partly drawn) | 105% | 8.36 | 
C[N@@+]12CC[C@@]34c5ccccc5N5/C=C6/[C@H]7C[C@H]8[C@@]9(CC[N@@+]8(C)C/C7=C/CO)c7ccccc7N(/C=C(/[C@@H](C[C@@H]31)/C(=C\CO)C2)[C@H]54)[C@@H]69 | 104% | 7.02 | 
Brc1ccc(C[N+]23CC[C@@]45c6ccccc6N6[C@@H]7OCC=C8C[N+]9(Cc%10ccc(Br)cc%10)CC[C@]%10%11c%12ccccc%12N([C@@H]%12OCC=C(C2)[C@H](C[C@@H]43)[C@@H]%12[C@H]65)[C@H]%10[C@H]7[C@H]8C[C@@H]%119)cc1 (stereo partly drawn) | 113% | 6.29 | 
OC/C=C1\C[N+]2(C3C=CCCC3)CCC34c5ccccc5N5/C=C6/C7CC8C9(CC[N+]8(C8C=CCCC8)C/C7=C/CO)c7ccccc7N(/C=C(/C1CC32)C54)C69 (stereo not drawn) | 118% | 8.07 | 
C[N+]12CC[C@@]34c5ccccc5N5[C@@H]6OCC=C7C[N+]8(C)CC[C@]9%10c%11ccccc%11N([C@@H]%11OCC=C(C1)[C@H](C[C@@H]32)[C@@H]%11[C@H]54)[C@H]9[C@H]6[C@H]7C[C@@H]%108 (stereo partly drawn) | 115% | 8.09 | 
C=CC[N@@+]12CC[C@@]34c5ccccc5N5/C=C6/[C@H]7C[C@H]8[C@@]9(CC[N@@+]8(CC=C)C/C7=C/CO)c7ccccc7N(/C=C(/[C@@H](C[C@@H]31)/C(=C\CO)C2)[C@H]54)[C@@H]69 | 116% | 8.65 | 
C1=C2CN3CC[C@]45c6ccccc6N6[C@@H]7OCC=C8CN9CC[C@]%10%11c%12ccccc%12N([C@H](OC1)[C@@H]([C@H]64)[C@H]2C[C@H]35)[C@H]%10[C@H]7[C@H]8C[C@H]9%11 | 95.8% | 6.36 | 

Now from value to compound:

[3H]NMS equilibrium binding (%) [1] | pEC0.5 [2] | pEC0.5 [3] | SMILES
100% | 6.47 |  | COc1ccc(C[N+]23CC[C@@]45c6ccccc6N6[C@@H]7OCC=C8C[N+]9(Cc%10ccc(OC)c(OC)c%10)CC[C@]%10%11c%12ccccc%12N([C@@H]%12OCC=C(C2)[C@H](C[C@@H]43)C%12[C@H]65)[C@H]%10[C@H]7[C@H]8C[C@@H]%119)cc1OC (stereo partly drawn)
111% | 7.27 |  | Fc1c(F)c(F)c(C[N@+]23CCC45c6ccccc6N6C7OCC=C8C[N@+]9(Cc%10c(F)c(F)c(F)c(F)c%10F)CCC%10%11c%12ccccc%12N(C%12OCC=C(C2)C(CC43)C%12C65)C%10C7C8CC%119)c(F)c1F (stereo partly drawn)
87.8% | 6.65 |  | NC(=O)C[N+]12CC[C@@]34c5ccccc5N5[C@@H]6OCC=C7C[N+]8(CC(N)=O)CC[C@]9%10c%11ccccc%11N([C@@H]%11OCC=C(C1)[C@H](C[C@@H]32)[C@@H]%11[C@H]54)[C@H]9[C@H]6[C@H]7C[C@@H]%108 (stereo partly drawn)
70.4% | 5.95 |  | COc1ccc(C[N+]23CC[C@@]45c6ccccc6N6[C@@H]7OCC=C8C[N+]9(Cc%10ccc(OC)cc%10)CC[C@]%10%11c%12ccccc%12N([C@@H]%12OCC=C(C2)[C@H](C[C@@H]43)[C@@H]%12[C@H]65)[C@H]%10[C@H]7[C@H]8C[C@@H]%119)cc1 (stereo partly drawn)
87% | 5.76 |  | FC(F)(F)c1ccc(C[N+]23CC[C@@]45c6ccccc6N6[C@@H]7OCC=C8C[N+]9(Cc%10ccc(C(F)(F)F)cc%10)CC[C@]%10%11c%12ccccc%12N([C@@H]%12OCC=C(C2)[C@H](C[C@@H]43)[C@@H]%12[C@H]65)[C@H]%10[C@H]7[C@H]8C[C@@H]%119)cc1 (stereo partly drawn)
100% | 7.14 |  | C/C=C/C[N@+]12CCC34c5ccccc5N5C6OCC=C7C[N@+]8(C/C=C/C)CCC9%10c%11ccccc%11N(C%11OCC=C(C1)C(CC32)C%11C54)C9C6C7CC%108 (stereo partly drawn)
6.1% | 5.49 |  | O=C(C[N+]12CC[C@@]34c5ccccc5N5[C@@H]6OCC=C7C[N+]8(CC(=O)c9ccccc9)CC[C@]9%10c%11ccccc%11N([C@@H]%11OCC=C(C1)[C@H](C[C@@H]32)[C@@H]%11[C@H]54)[C@H]9[C@H]6[C@H]7C[C@@H]%108)c1ccccc1 (stereo partly drawn)
85.3% | 6.69 |  | N#CC[N+]12CC[C@@]34c5ccccc5N5[C@@H]6OCC=C7C[N+]8(CC#N)CC[C@]9%10c%11ccccc%11N([C@@H]%11OCC=C(C1)[C@H](C[C@@H]32)C%11[C@H]54)[C@H]9[C@H]6[C@H]7C[C@@H]%108 (stereo partly drawn)
110% | 7.86 |  | C1=C2C[N@+]3(CC4CC4)CCC45c6ccccc6N6C7OCC=C8C[N@+]9(CC%10CC%10)CCC%10%11c%12ccccc%12N(C(OC1)C(C2CC43)C65)C%10C7C8CC%119 (stereo partly drawn)
 |  | inactive | [O-][N+]12CC[C@@]34c5ccccc5N5[C@@H]6OCC=C7C[N+]8([O-])CC[C@]9%10c%11ccccc%11N([C@@H]%11OCC=C(C1)[C@H](C[C@@H]32)C%11[C@H]54)[C@H]9[C@H]6[C@H]7C[C@@H]%108 (stereo partly drawn)
81.4% | 7.74 |  | C=CC[N+]12CC[C@@]34c5ccccc5N5[C@@H]6OCC=C7CN8CC[C@]9%10c%11ccccc%11N([C@@H]%11OCC=C(C1)[C@H](C[C@@H]32)[C@@H]%11[C@H]54)[C@H]9[C@H]6[C@H]7C[C@H]8%10 (stereo partly drawn)
110% | 7.19 |  | C1=C2C[N+]3(CC4CO4)CC[C@@]45c6ccccc6N6[C@@H]7OCC=C8C[N+]9(CC%10CO%10)CC[C@]%10%11c%12ccccc%12N([C@H](OC1)[C@H](C2C[C@@H]43)[C@H]65)[C@H]%10[C@H]7[C@H]8C[C@@H]%119 (stereo partly drawn)
109% | 7.7 |  | C1=CC([N@+]23CCC45c6ccccc6N6C7OCC=C8C[N@+]9(C%10C=CCCC%10)CCC%10%11c%12ccccc%12N(C%12OCC=C(C2)C(CC43)C%12C65)C%10C7C8CC%119)CCC1 (stereo partly drawn)
89% | 5.82 |  | C1=C2C[N@+]3(Cc4ccc5ccccc5c4)CCC45c6ccccc6N6C7OCC=C8C[N@+]9(Cc%10ccc%11ccccc%11c%10)CCC%10%11c%12ccccc%12N(C(OC1)C(C2CC43)C65)C%10C7C8CC%119 (stereo partly drawn)
99.8% | 6.47 |  | O=[N+]([O-])c1ccc(C[N+]23CC[C@@]45c6ccccc6N6[C@@H]7OCC=C8C[N+]9(Cc%10ccc([N+](=O)[O-])cc%10)CC[C@]%10%11c%12ccccc%12N([C@@H]%12OCC=C(C2)[C@H](C[C@@H]43)C%12[C@H]65)[C@H]%10[C@H]7[C@H]8C[C@@H]%119)cc1 (stereo partly drawn)
103% | 7.36 |  | CC#CC[N@+]12CCC34c5ccccc5N5C6OCC=C7C[N@+]8(CC#CC)CCC9%10c%11ccccc%11N(C%11OCC=C(C1)C(CC32)C%11C54)C9C6C7CC%108 (stereo partly drawn)

Reference: ChEMBL document CHEMBL1148351, “Probing the pharmacophore for allosteric ligands of muscarinic M2 receptors: SAR and QSAR studies in a series of bisquaternary salts of caracurine V and related ring systems” (J Med Chem, 2004)
